Shown are actives, neighbours in structure and some others; about 3.7% of the full set was active somewhere.
KCNQ1 act: potentiators or activators of human KCNQ1 potassium channel; P51787; CHO-K1 KCNQ1, thallium flux FluxOR fluorescence; hits give high values; B-score at 10 µM; 310,000 compounds, 0.35% hits;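 active = fluorescence ratio B-score, a plate-corrected score, at least three library SD, with initial intensity B-score within 5 SD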
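System: CHO-K1 cells stably expressing KCNQ1 / Medium: assay buffer for compound exposure, DMSO matched across wells / Reagent: thallium- and potassium-containing depolarizing buffer / Compound: one concentration, matched DMSO / Incubation: 20 min compound pretreatment at room temperature / Measured by: kinetic FluxOR fluorescence, 10 s baseline plus 110 s post-stimulus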
KCNK9 inh: blocks the human KCNK9 two-pore domain potassium channel. Q9NPC2. HEK293 KCNK9, FluxOR thallium flux fluorescence; hits give low values. B-score at 10 µM. 310,000 compounds, 1.2% hits. AID 488922;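 active = ratio B-score over 3 SD below the library mean, with starting fluorescence within 5 SD of its mean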;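 also: negative B-score means less thallium flux so channel inhibition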
KCNQ1 inh: blocks the human KCNQ1 potassium channel; B-score at 10 µM; CHO-K1 KCNQ1, FluxOR thallium flux fluorescence; hits give high values; AID 2642; 310,000 compounds, 1.3% hits;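 active = compounds whose thallium flux B-score, printed positive for inhibition, exceeds three library SD while starting fluorescence stays within three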;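 also: channel opened by potassium depolarization with thallium stimulus after 20 min compound exposure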
Kir21 inh: inhibitors of mouse Kir2.1 inward-rectifier potassium channel | HEK293-Kir2.1, FluxOR thallium flux fluorescence; hits give low values | B-score at 10 µM | 310,000 compounds, 0.85% hits | AID 1672;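 active = fluorescence ratio B-score at or below minus 3 SD of library scores, with starting-brightness B-score within 2 SD, cut at about -4.2 in these data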;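 also: channel flux triggered by added potassium and thallium sulfate stimulus; B-score of peak minus minimum fluorescence over baseline after thallium stimulus; more negative B-score means stronger Kir2.1 block with less thallium influx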
KCNK3 block: human KCNK3 channel inhibition, primary screen; B-score at 10 µM; CHO-KCNK3 thallium flux, FluxOR fluorescence; hits give low values; O14649; 340,000 compounds, 0.84% hits;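 active = B-score under library mean minus 4 SD, starting fluorescence ratio at most library mean plus 5 SD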;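 also: more negative B-score means stronger inhibition of thallium flux through KCNK3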
hERG protect: compounds protecting human hERG from proarrhythmic drug block | AID 1511 | 310,000 compounds, 0.51% hits | Q12809 | CHO-hERG, FluxOR thallium flux, dofetilide IC70 present | activation (rescue from dofetilide block), less the hit threshold, % at 10 µM;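 active = activation above the mean of controls blocked by dofetilide plus 5 SD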;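 also: thallium influx through hERG after potassium depolarization seen as dye fluorescence rise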
KCNQ1 inh valid: confirmation of human KCNQ1 potassium channel inhibitors; shares compounds with KCNQ1 inh; KCNQ1 cell line, FluxOR thallium flux fluorescence; inhibition, % at 10 µM; 1,600 compounds, 93% hits;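 active = primary screen active, with duplicate mean exceeding buffer control mean plus 3 SD of buffer wells, cut at about 28% in these data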;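 also: 0% = buffer control ratio and 100% = XE991 inhibitor control ratio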
CHO KCNQ1 ctr: activity in parental CHO cells lacking KCNQ1; shares compounds with KCNQ1 inh; parental CHO-K1, FluxOR thallium flux fluorescence ratio; hits give low values; zero means no signal rise above baseline; fluorescence ratio (Tl flux) at 10 µM; 1,600 compounds, 21% hits; AID 588366;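 active = mean of duplicate thallium-flux fluorescence ratios in parental host cells more than 5 SD below the buffer control mean, cut at about 0.38 in these data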;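 also: ratio is peak minus minimum fluorescence divided by baseline fluorescence; actives read low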
KCNQ1 ephys val: human KCNQ1 inhibition validated by electrophysiology; shares compounds with KCNQ1 inh; KCNQ1-CHO cells, automated patch clamp current; calls only at 10 µM; 490 compounds, 20% hits; AID 624120;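 active = KCNQ1 current drop exceeding 3 SD of negative control wells, seen in both duplicate runs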;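 also: steady state current during a 2 s step from -80 to +40 mV; negative values mean current inhibition and positive values mean potentiation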
KCNQ2 spec: KCNQ1 inhibitor that also blocks rat KCNQ2 channel; inhibition, % at 10 µM; 1,600 compounds, 71% hits; shares compounds with KCNQ1 inh; KCNQ2 cells, FluxOR thallium flux fluorescence;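 active = mean percent inhibition of the KCNQ2 thallium signal more than 5 SD above the buffer-only control wells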;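 also: KCNQ2 expressed in CHO cells; 0% = buffer control wells and 100% = XE-991 inhibitor control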
KCNQ1-KCNE1 inh: KCNQ1 inhibitor that also blocks human KCNQ1/KCNE1 channel; shares compounds with KCNQ1 inh; KCNQ1/KCNE1 cells, FluxOR thallium flux fluorescence; inhibition, % at 10 µM; 1,600 compounds, 77% hits;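 active = mean percent inhibition of duplicate wells above the buffer-only control mean plus 3 SD of those controls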;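 also: 0% = buffer only wells and 100% = XE-991 inhibitor control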
KCNK9 block conf: human KCNK9 inhibitor confirmation. shares compounds with KCNK9 inh. HEK293 KCNK9 cells, FluxOR thallium flux fluorescence. inhibition, % at 10 µM. 4,900 compounds, 43% hits. AID 492992;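 active = thallium signal inhibited by more than 5 SD of the compound-free buffer control wells, on both duplicate plates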;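 also: 0% = assay buffer control wells without compound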
Kir2-1 spec: mouse Kir2.1 off-target activity of KCNK9 modulators. shares compounds with KCNK9 inh. Kir2.1 cells, FluxOR thallium flux fluorescence. inhibition, % at 10 µM. 4,900 compounds, 4% hits. AID 492993;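 active = thallium signal drop more than 5 SD beyond the mean of the no-compound control wells, seen in both duplicate plates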;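 also: signal is fluorescence rise after thallium addition divided by baseline fluorescence; plate controls were assay buffer only for no effect and full block by chlorpromazine control for full effect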
HEK293 Tl ctr: second check of KCNK9 modulator effects in non-induced HEK293 cells | shares compounds with KCNK9 inh | FluxOR thallium flux | inhibition, % at 10 µM | 4,900 compounds, 40% hits;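 active = thallium signal drop beyond 5 SD of the untreated control mean, on both duplicate plates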;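 also: plate controls were buffer only IC0 wells for no effect and SID17386958 at its maximal inhibitory level for full effect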
KCNK3 inh conf: human KCNK3 channel inhibition, confirmation assay | shares compounds with KCNK3 block | CHO-KCNK3 thallium flux, FluxOR fluorescence; 0% buffer, 100% carvedilol maximal block | ratio percent of control, % at 10 µM | 2,400 compounds, 99% hits | AID 651638;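 active = ratio percent of control, averaged over triplicates, above buffer control mean plus 5 SD, cut at about 64% in these data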;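 also: ratio is the fluorescence rise from min to max over baseline after thallium stimulus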
KCNK3 noninduced: KCNK3 inhibitor counter-screen hit in non-induced cells; shares compounds with KCNK3 block; non-induced KCNK3 parental cells, FluxOR thallium flux; hits give low values; thallium flux ratio (lower = more inhibition) at 10 µM; 2,400 compounds, 40% hits; AID 651747;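 active = thallium flux ratio, averaged over three wells, more than 5 SD below the buffer control mean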;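 also: host cells are CHO cells without KCNK3 induction; ratio is peak minus trough fluorescence over baseline then normalized to buffer controls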
* hit, by the source's call; i = inactive; . = no result shown; + = active, no number.

SMILES | KCNQ1 act | KCNK9 inh | KCNQ1 inh | Kir21 inh | KCNK3 block | hERG protect | KCNQ1 inh valid | CHO KCNQ1 ctr | KCNQ1 ephys val | KCNQ2 spec | KCNQ1-KCNE1 inh | KCNK3 inh conf | KCNK3 noninduced | others
CCOC(=O)c1cnc2ccc(OCC)cc2c1N(C)Cc1ccccc1 | i | i | 6* | -1.7 | i | -12 | 148* | 0.34* | . | 154%* | 198%* | . | . | KCNK9 block conf=i;Kir2-1 spec=i;HEK293 Tl ctr=23%*
CCOc1ccc(N(CC(=O)Nc2ccc(C)c(C)c2)S(=O)(=O)c2c(C)noc2C)cc1 | i | i | 7* | -0.14 | -9.7* | -5 | 96* | 0.38 | i | 112%* | 143%* | 93* | i
COc1ccc(/C=N\NC(=O)c2ccccc2F)cc1COc1ccc(F)cc1 | i | i | i | -0.88 | i | -1 | . | . | . | . | . | . | .
Cc1cccc(NC(=O)CSc2nc3ccccc3nc2N2CC(C)OC(C)C2)c1 (stereo not drawn) | i | i | 8* | -0.88 | -11* | -9 | 102* | 0.42 | i | 122%* | 132%* | 114* | i
O=C(O)c1cccc(N2C(=O)C3C4C=CC(C4=C(c4ccccc4)c4ccccc4)C3C2=O)c1 (stereo not drawn) | i | i | i | 1.4 | i | -11 | . | . | . | . | . | . | . | KCNK9 block conf=i;Kir2-1 spec=i;HEK293 Tl ctr=i
CCCCC(=O)Nc1ccc(NC(=S)NC(=O)c2ccco2)cc1OC | i | i | i | 0.72 | i | -4 | . | . | . | . | . | . | .
Oc1c(C(Nc2nccs2)c2ccc(C(F)(F)F)cc2)ccc2cccnc12 (stereo not drawn) | i | i | i | 0.86 | i | -15 | . | . | . | . | . | . | . | KCNK9 block conf=i;Kir2-1 spec=i;HEK293 Tl ctr=i
COC(=O)[C@@]1(Cc2ccc(F)cc2)[C@H]2c3cc(C(=O)N(C)C)n(Cc4ccc(OC)c(OC)c4)c3C[C@H]2CN1C(=O)c1ccccc1 | i | i | i | 0.47 | . | -9 | . | . | . | . | . | . | .
COc1ccc(Oc2ccc(N/C=C/C(=O)C(C)(C)C)cc2)cc1 | i | i | i | -0.11 | i | -8 | . | . | . | . | . | . | . | KCNK9 block conf=i;Kir2-1 spec=i;HEK293 Tl ctr=i
CC1C/C(=N/Nc2nc3ccccc3[nH]2)CC(C)(C)C1 (stereo not drawn) | i | i | i | 1.1 | i | -7 | . | . | . | . | . | . | .
CN(CC(=O)Nc1ccccc1-c1ccccc1)Cc1ccccc1Cl | i | -16* | 8* | 0.47 | -9.6* | -6 | 76* | 0.38 | . | 98%* | 122%* | 120* | 0.13* | KCNK9 block conf=63%*;Kir2-1 spec=55%*;HEK293 Tl ctr=46%*
COc1cccc(NC(=O)Nc2ccc(C(C)(C)C)cc2)c1 | i | i | 13* | -0.77 | -13* | -30 | 152* | 0.35* | . | 109%* | + | 134* | 0.13*
COc1ccc(-c2ccc(SCC(=O)c3cccs3)nn2)cc1OC | i | i | i | 1.5 | i | -10 | . | . | . | . | . | . | .
CC1Cc2nc(SCC(=O)N3CCN(c4ccccc4)CC3)n(CCc3ccccc3)c(=O)c2S1 (stereo not drawn) | i | i | 8* | 2.3 | i | -26 | 70* | 0.44 | . | 84%* | 175%* | . | . | KCNK9 block conf=i;Kir2-1 spec=i;HEK293 Tl ctr=i
O=C(COC(=O)c1ccc(S(=O)(=O)N2CCOCC2)cc1)NCc1cccs1 | i | i | i | 0 | i | -4 | . | . | . | . | . | . | .
COc1ccccc1C(=O)Nc1nnc(S(=O)(=O)N(C)Cc2ccccc2)s1 | i | i | 17* | 1.6 | -12* | -16 | 140* | 0.37* | . | 122%* | + | 115* | 0.1*
C/C(=N\NC(=S)NCCc1ccccc1)c1ccc(Cl)cc1Cl | i | i | i | 0.3 | i | -2 | . | . | . | . | . | . | . | KCNK9 block conf=i;Kir2-1 spec=i;HEK293 Tl ctr=i
CC(=O)c1c(C)[nH]c(C(=O)Nc2ccc(C)c(S(=O)(=O)Nc3ccc(C)cc3C)c2)c1C | i | -7.8* | 12* | -0.33 | -13* | -15 | 142* | 0.44 | i | 142%* | + | 137* | i
Cc1cc2ncc(-c3cccs3)nc2cc1C | i | i | i | 0.62 | i | -3 | . | . | . | . | . | . | .
COc1ccc(NC(=O)c2sc3nc(C)nc(N4CCN(c5ccccn5)CC4)c3c2C)cc1Cl | i | i | 9* | 0.54 | -12* | -13 | 98* | 0.44 | i | 88%* | 105%* | 118* | 0.15*
COc1cccc(-c2nc(NC3CCCC3)c3ccccc3n2)c1O | i | i | 9* | -1.4 | -13* | -8 | 140* | 0.32* | . | 126%* | 98%* | 133* | i
Cc1cc(NC(=O)Nc2cccc(Cl)c2)n(-c2ccccn2)n1 | i | -13* | 14* | 1 | -11* | -21 | 192* | 0.39 | i | 125%* | + | 126* | i | KCNK9 block conf=54%*;Kir2-1 spec=i;HEK293 Tl ctr=32%*
Cc1ccc(-n2c(-c3ccccc3)c[n+]3c2CCc2ccccc2-3)c(C)c1 | i | -13* | 15* | -8.2* | -9.9* | -27 | 98* | 0.38* | . | 95%* | 34%* | . | . | KCNK9 block conf=46%*;Kir2-1 spec=64%*;HEK293 Tl ctr=36%*
CC(C)(CN1CCN(C(c2ccccc2)c2ccccc2)CC1)NS(=O)(=O)c1ccccc1 | i | -9.6* | 6* | -0.16 | i | -2 | 106* | 0.44 | i | i | 116%* | 103* | 0.16* | KCNK9 block conf=40%*;Kir2-1 spec=i;HEK293 Tl ctr=47%*

Source: PubChem (Johns Hopkins Ion Channel Center)
